Each block holds one molecule with its values, some of them ahead of it.
Assays:
human UCK2 [1] = molecular target: T1, human UCK2 (Homo sapiens, UniProt Q9BZX2); experiment: ADP-Glo kinase assay for UCK2 activity; format: biochemical; settings: for IC50 obtained from validation experiments: retested in the ADP-Glo assay, unit given
T1 sequence (Q9BZX2 1-261): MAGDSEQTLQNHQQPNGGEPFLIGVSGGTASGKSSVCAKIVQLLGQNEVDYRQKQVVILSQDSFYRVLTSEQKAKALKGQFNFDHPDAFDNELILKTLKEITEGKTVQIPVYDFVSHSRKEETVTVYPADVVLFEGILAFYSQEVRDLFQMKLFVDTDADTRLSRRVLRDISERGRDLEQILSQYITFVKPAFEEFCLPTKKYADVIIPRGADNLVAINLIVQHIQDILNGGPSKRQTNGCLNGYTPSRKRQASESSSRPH

K562 cells = experiment: 5-EU uridine salvage assay; format: cell-based; settings: for %Inhibition at highest tested concentration (EU assay): K562 cells, 50 µM compound, 5-EU salvage
Procedure, shortened: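 K562 cells, untreated or pre-treated with the DHODH inhibitor GSK983, were given 5-ethynyl-uridine (5-EU) with test compound at a fixed concentration (50 µM). Salvaged 5-EU incorporated into cellular RNA was detected with a fluorescent click probe. Dipyridamole (20 µM) served as the uridine-salvage inhibitor control.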

human UCK2 [2] = molecular target: T1, human UCK2; format: biochemical; settings: kinetic analysis
Procedure, shortened: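 C-terminally His6-tagged human UCK2 was purified by Ni-NTA and then ion-exchange chromatography. UCK2-generated ADP was coupled through pyruvate kinase and lactate dehydrogenase, and NADH consumption was followed continuously at 340 nm. To determine the mode of inhibition, uridine or ATP was titrated at several fixed inhibitor concentrations, and Ki values were derived for each substrate.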

DNA polymerase eta = settings: read-out: IC50 DNA polymerase eta; ref PubChem; cited from earlier work
DNA polymerase kappa = settings: read-out: IC50 DNA polymerase kappa; ref PubChem; cited from earlier work
A549 cells = experiment: 5-EU uptake assay in A549 cells; format: cell-based
CMPK1 = molecular target: T2, CMPK1 (Homo sapiens, UniProt P30085); experiment: ADP-Glo screen for CMPK1; format: biochemical; settings: analogous ADP-Glo screen
T2 sequence (P30085 1-196): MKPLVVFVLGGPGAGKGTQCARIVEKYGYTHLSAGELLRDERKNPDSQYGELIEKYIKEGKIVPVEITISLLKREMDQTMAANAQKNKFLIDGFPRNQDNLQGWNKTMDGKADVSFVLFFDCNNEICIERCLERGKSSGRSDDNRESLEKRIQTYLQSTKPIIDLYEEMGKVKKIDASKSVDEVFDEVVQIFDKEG

DNA polymerase beta = settings: read-out: IC50 DNA polymerase beta; HTS hit; ref PubChem; cited from earlier work
DNA polymerase iota = settings: read-out: IC50 DNA polymerase iota; HTS hit; ref PubChem; cited from earlier work
[3] = substrate: O=c1ccn([C@@H]2O[C@H](CO)[C@@H](O)[C@H]2O)c(=O)[nH]1; experiment: ADP-Glo kinase assay for UCK2 activity; format: biochemical, human; settings: other: steady state conditions, named substrate varied

Molecule: Nc1ncnc2c1ncn2[C@@H]1O[C@H](COP(=O)(O)OP(=O)(O)OP(=O)(O)O)[C@@H](O)[C@H]1O [ATP]
Km (human UCK2 [1]; read-out: KM (UCK2 substrate), steady state conditions, named substrate varied): 61 ± 1 µM

Molecule: O=C(N[C@@H]1CCCc2c1[nH]c1ccc(Cl)cc21)c1ccccn1 [GSK983, reference compound]
Effect on uridine salvage (5-EU assay) (K562 cells; K562 cells treated with GSK983 vs untreated): significantly increased uridine salvage

Molecule: Cc1ccc(-c2nc3c(c(SCC(=O)Nc4ccccc4)n2)Cc2cccc(C)c2O3)cc1 [20874830–1]
%Inhibition at highest tested concentration (EU assay) (K562 cells): No inhibition

Molecule: OCCN(CCO)c1nc(N2CCCCC2)c2nc(N(CCO)CCO)nc(N3CCCCC3)c2n1 [Dipyridamole, dipyridamole]
Inhibition of 5-EU uptake (A549 cells): inhibits 5-EU uptake in a dose-dependent manner

Molecule: O=C(CSCn1[nH]nc2c(=O)nc(Cc3ccc(F)cc3)nc1-2)Nc1ccc(F)cc1 [135546734–2]
IC50 obtained from validation experiments (human UCK2 [1]): completely inactive

B1: human UCK2 (Homo sapiens) (protein)
chain: MAGDSEQTLQNHQQPNGGEPFLIGVSGGTASGKSSVCAKIVQLLGQNEVDYRQKQVVILSQDSFYRVLTSEQKAKALKGQFNFDHPDAFDNELILKTLKEITEGKTVQIPVYDFVSHSRKEETVTVYPADVVLFEGILAFYSQEVRDLFQMKLFVDTDADTRLSRRVLRDISERGRDLEQILSQYITFVKPAFEEFCLPTKKYADVIIPRGADNLVAINLIVQHIQDILNGGPSKRQTNGCLNGYTPSRKRQASESSSRPH
Km [3]: 62 ± 5 µM

Further lines, with some results ahead:

IC50 obtained from validation experiments (human UCK2 [1]): completely inactive
Molecule: COc1cccc(NC(=O)CSCn2[nH]nc3c(=O)nc(Cc4ccc(F)cc4)nc2-3)c1 [135546734–3]
%Inhibition at highest tested concentration (EU assay) (K562 cells): No inhibition

Mode of inhibition with respect to uridine and ATP (human UCK2 [2]): non-competitive
Molecule: O=C(CSc1nc2n(-c3ccc(F)cc3)[nH]cc-2c(=O)n1)Nc1ccc(Br)cc1 [compound 135416439]
IC50 (DNA polymerase eta): 56 µM | IC50 (DNA polymerase kappa): 16 µM

Mode of inhibition with respect to uridine and ATP (human UCK2 [2]): primarily non-competitive
Molecule: Cc1ccc(-c2nc3c(c(SCC(=O)Nc4cccc(C(=O)O)c4)n2)Cc2cccc(C)c2O3)cc1 [compound 20874830]

Mode of inhibition with respect to uridine and ATP (human UCK2 [2]): similarly non-competitive | Inhibition of CMPK1 (CMPK1): no inhibition
Molecule: Cc1cc(C)cc(NC(=O)CSCn2[nH]nc3c(=O)nc(Cc4ccc(F)cc4)nc2-3)c1 [compound 135546734]
inhibition at 50 µM (K562 cells; Homo sapiens, K562, read-out: %Inhibition at highest tested concentration (EU assay), K562 cells, 50 µM compound, 5-EU salvage): ~40% | IC50 (DNA polymerase beta): 40 µM | IC50 (DNA polymerase eta): 79 µM | IC50 (DNA polymerase iota): 79 µM

Reference: article PMC6719797 (Bioorganic & medicinal chemistry letters, 2019)
